Compound activity deposited in PubChem BioAssay by The Scripps Research Institute Molecular Screening Center.
Only some compounds are listed: those with a hit (about 2.3% of all), similar ones and a draw of the others.
TAAR1 antag = antagonists of human TAAR1; Q96RJ0; CHO RD-HGA16 TAAR1, Fluo-8 calcium fluorescence, antagonist; inhibition, % at 3 µM; 360,000 tested, 1.5% active; AID 624466;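 active = inhibition above a per-plate cutoff, the mean inhibition of test compounds on that plate plus 3 SD, cut at about 49% in these data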;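 note: 0% = DMSO plus EC80 beta-PEA response and 100% = DMSO alone without agonist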
Target sequence (Q96RJ0 whole entry, looked up): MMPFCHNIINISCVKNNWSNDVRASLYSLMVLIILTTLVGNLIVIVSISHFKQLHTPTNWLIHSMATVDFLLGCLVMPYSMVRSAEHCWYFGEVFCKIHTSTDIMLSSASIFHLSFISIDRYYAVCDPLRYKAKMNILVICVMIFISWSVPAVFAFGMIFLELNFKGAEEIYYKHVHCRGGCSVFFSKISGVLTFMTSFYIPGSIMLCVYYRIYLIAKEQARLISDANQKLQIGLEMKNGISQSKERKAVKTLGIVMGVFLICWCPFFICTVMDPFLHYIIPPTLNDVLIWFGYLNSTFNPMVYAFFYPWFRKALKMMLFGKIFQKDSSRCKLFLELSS
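Assay system: CHO-derived RD-HGA16 cells stably expressing human TAAR1 plus Gα16. Timing: 140 s kinetic read after compound, 140 s after agonist. Technique: kinetic Fluo-8 calcium fluorescence measurement. Measure: % inhibition of agonist calcium response.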
V1aR counter = counter-screen for oxytocin receptor agonists: human V1a receptor agonists; CHO-V1R cells, Fluo-8 calcium fluorescence, agonist mode; 0% DMSO, 100% 3 nM vasopressin; 320,000 tested, 0.25% active; activation, % at 3 µM; P37288; AID 2797;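 active = activation above the mean activation of all tested compounds plus 3 SD, per screening run, cut at about 20% in these data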;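 note: signal is peak over basal fluorescence ratio across a 100 second FLIPR read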
TAAR1 ag = human TAAR1 agonism; 360,000 tested, 0.99% active; activation, % at 3 µM; CHO RD-HGA16 TAAR1, Fluo-8 calcium fluorescence; vehicle wells 0%, saturating PEA agonist 100%; Q96RJ0;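 active = activation above the mean activation of all test compounds in the run plus 3 SD, cut at about 38% in these data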
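Benchmarks: low control DMSO, high control PEA (EC100); System: CHO RD-HGA16 cells carrying human TAAR1 plus Gα16; Detection: Fluo-8 fluorescence, 5 s baseline then 140 s kinetic read; Schedule: 17-24 h plating, Fluo-8 75 min 37 °C, 30 min RT; Read-out basis: % activation from peak over basal fluorescence ratio, DMSO-to-PEA scaled.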
OXTR ag = agonists of human oxytocin receptor. P30559. CHO-OTR cells, Fluo-8 calcium fluorescence; normalized: DMSO 0%, oxytocin 100%. activation, % at 3 µM. 320,000 tested, 0.32% active. AID 2435;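 active = activation above the mean of all tested compounds plus 3 SD, cutoff set per screening run, cut at about 20% in these data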;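 note: peak over basal fluorescence ratio from a 100 s FLIPR kinetic read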
OXTR potentiate = potentiates the human oxytocin receptor response. AID 2445. CHO-OTR cells, Fluo-8 calcium fluorescence, potentiator mode; 0% = oxytocin EC15, 100% = EC100. 320,000 tested, 0.061% active. activation, % at 3 µM. P30559;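 active = activation above that plate's cutoff, the mean activation of tested compounds plus 3 SD, cut at about 6.6% in these data, passing the limit was not always enough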;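 note: 100% uses oxytocin at 75 nM as the full agonist control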
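Material: CHO-OTR cells, human receptor; compound dosing: single dose, 3.0 µM nominal final compound concentration; schedule: 6 min compound pre-incubation at room temperature, 100 s kinetic read; measured by: kinetic Fluo-8 calcium fluorescence; read-out basis: % activation vs EC15 and EC100 oxytocin; controls: EC15 oxytocin alone as 0%, 75 nM oxytocin as 100%; replicates: singlicate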
Active calls of the source: *; · = no result given.

SMILES | TAAR1 antag | V1aR counter | TAAR1 ag | OXTR ag | OXTR potentiate
Cc1nc2c(OCc3ccc(F)cc3)cccn2c1N(C)C(=O)CCC1CCCC1 | 26 | · | 4 | · | ·
O=C(Nc1ccc(Cl)cc1)N1CCc2ccccc2C1 | 0 | 0 | 30 | -2 | -11
COc1ccc(NS(=O)(=O)c2ccc(C(=O)N(C)Cc3ccc(C)o3)cc2)cc1 | 27 | 27* | 49* | 27* | -11
CCOc1ccc(Cn2nnc(C(=O)NCc3ccc(OC)cc3)c2N)cc1 | 13 | 9 | 50* | 8 | -6
CC(C)CCNC(=O)C1CCC(CNS(=O)(=O)c2ccc(Cl)cc2)CC1 (stereo not drawn) | 9 | · | 6 | · | ·
CN(CC(=O)Nc1ccc(Cl)c(C(F)(F)F)c1)C(=O)c1cc(=O)c2ccccc2o1 | 15 | 12 | 45* | 15 | -14
COc1ccc(C(O)(C(C)C)C(CN2CCOCC2)c2ccc(Cl)cc2)cc1 (stereo not drawn) | -39 | 0 | 21 | 4 | -6
COc1cc(-c2cc(C(=O)Nc3cccc(C(C)=O)c3)c3ccccc3n2)cc(OC)c1OC | 68* | 7 | 20 | 5 | -11
CC(C)(C)OC(=O)NCCCCCNC(=O)c1nc[nH]c1C(=O)N1CCN(c2ccccc2)CC1 | 50* | 5 | 21 | 3 | -5
O=C(OCc1nc2scc(-c3ccccc3)c2c(=O)[nH]1)c1ccco1 | 24 | 0 | 5 | 0 | -6
CCN1C(Nc2ccccc2)=NC[C@@H]1CC(C)C | -11 | 0 | 9 | -1 | -8
CC1=C(C(=O)NC2CCCc3c2cnn3-c2cc(F)cc(F)c2)OCCO1 (stereo not drawn) | -5 | 3 | -1 | 0 | -4
COc1cc(/C=N/NC(=S)NC(C)C)ccc1OCC(=O)Nc1c(C)cc(C)cc1C | 50* | 5 | 7 | 2 | -8
CC(C)(C)c1ccc(/C=C/C(=O)Nc2ccncc2)cc1 | 53* | 6 | 3 | 2 | -10
O=C(C1=C[C@H](c2csc3ccccc23)C[C@H](OCCCCO)O1)N1CCN(Cc2ccc3c(c2)OCO3)CC1 | 60* | 2 | 24 | 1 | -15
COc1ccccc1/C=C1/C(=O)N(c2ccccc2)N=C1C | 16 | 19 | 37* | 3 | -10
CNC[C@H]1Oc2c(NS(=O)(=O)c3ccccc3)cccc2C(=O)N([C@H](C)CO)C[C@@H]1C | 0 | 2 | 4 | 1 | 4
COc1ccc(-c2nn(-c3ccccc3)cc2C(=O)N2CCN(S(=O)(=O)c3ccccc3C#N)CC2)cc1 | 50* | 0 | 4 | 0 | 0
O=C(CNC(=O)c1ccccc1)N/N=C/C=C/c1ccccc1 | 21 | 2 | 42* | 1 | 3
Cc1ccccc1OCC(=O)Nc1ccccc1NC(=O)c1ccco1 | -2 | 2 | -2 | 1 | -2
Cc1nn(C)c(C)c1N1C(=O)c2cccc3c(N)ccc(c23)C1=O | 64* | 128* | 124* | 108* | -12
CCOc1ccccc1NC(=O)N1CCc2ccccc2C1 | 4 | -1 | 41* | -2 | 1
COc1ccc(C(=O)CSc2ccccc2C(=O)O)cc1 | -3 | -1 | 4 | -1 | 1
O=C(NCCN1CCC(n2c(=O)[nH]c3ccccc32)CC1)c1cccc2c1-c1ccccc1C2=O | 59* | · | 10 | · | ·
COc1cccc(-c2c(C(=O)N/N=C(\C)COc3ccccc3)nnn2-c2nonc2N)c1 | -15 | 2 | 9 | 0 | -8
SMILES | TAAR1 antag | V1aR counter | TAAR1 ag | OXTR ag | OXTR potentiate
O=[N+]([O-])c1cccc(NC(=S)NCCc2ccccc2)c1 | 23 | 6 | 10 | 11 | -19
Cc1nn(Cc2ccc(Cl)cc2)c(C)c1NC(=O)CSc1n[nH]c(C)c1[N+](=O)[O-] | 9 | 0 | 1 | 0 | -9
CCOC(=O)C1=CCN(S(=O)(=O)c2ccccc2F)C1c1cccc(F)c1 (stereo not drawn) | 9 | · | 0 | · | ·
CC(=O)c1ccc(NC(=S)NC(C)c2ccc(Cl)cc2Cl)cc1 (stereo not drawn) | 38 | 24* | 41* | 25* | -13
CCN1CCC(O)(/C=C/c2ccc(C(C)C)cc2)C(C(=O)/C=C/c2ccc(C(C)C)cc2)C1 (stereo not drawn) | 24 | · | 40* | · | ·
COC(=O)c1cc(=O)n(Cc2ccco2)c(=Nc2ccccc2)s1 | -20 | · | 0 | · | ·
CC(=O)c1cccc(NS(=O)(=O)c2ccc(N/C=C/C(=O)c3ccc(F)cc3)cc2)c1 | 39 | 6 | 8 | 11 | -8
CCC(Oc1ccc2c(=O)c(-c3ccccc3OC)coc2c1)C(=O)OCc1ccccc1 (stereo not drawn) | 55* | 1 | -1 | 2 | -9
CCOC(=O)C1CCCN(C(=S)Nc2cc(C)cc(C)c2)C1 (stereo not drawn) | 46 | 1 | 50* | 0 | 1
Cc1sc2ncn(CC(=O)NCCc3ccccc3)c(=O)c2c1C | 12 | 0 | 42* | -1 | -7
Cc1ccc(NC(=O)N2CCc3ccccc3C2)cc1C | 16 | · | 31 | · | ·
CC(C)CNS(=O)(=O)c1ccc(CCC(=O)Nc2cc(Cl)ccc2Oc2ccccc2)cc1 | 63* | 3 | 7 | 0 | -12
O=C(Nc1ccccc1)Nc1cccc(-c2nnco2)c1 | -6 | 7 | 44* | 3 | -13
COc1ccc(CCC(=O)Nc2ccc(S(=O)(=O)N3CCOCC3)cc2)cc1 | 5 | 5 | 7 | 8 | -8
C[C@@H](C(=O)NCc1ccccn1)[C@H]1C[C@]1(C)[C@H](NC(=O)OCc1ccccc1)c1ccccc1 | 49* | -1 | 16 | 1 | -15
O=S(=O)(/N=S1\CC=CCN1S(=O)(=O)c1ccccc1)c1ccccc1 (stereo not drawn) | -8 | · | 67* | · | ·
O=C1C(Cl)=C(Nc2ccc(O)cc2)C(=O)c2ccccc21 | 56* | -1 | -3 | 0 | -6
O=C(O)CC(Cc1ccc(Cl)cc1)C(=O)Nc1ccccc1 (stereo not drawn) | -21 | 0 | 10 | 2 | -10
O=C(CSS(=O)(=O)O)N1CCN(C(=O)c2ccoc2)CC1 | -5 | 1 | 14 | 0 | -2
Oc1ccc(N=Nc2ccc3c(c2)OCCO3)c2ncccc12 | 79* | 0 | 36 | 8 | -4
COc1ccc(C(=O)Nc2ccc(-c3ccc(C)o3)cc2)cc1S(=O)(=O)N1CCOCC1 | 68* | 3 | 17 | -1 | -17
CC(C)C[C@H](NC(=O)c1[nH]cnc1C(=O)Nc1ccc(CNC(=O)OC(C)(C)C)cc1)C(=O)OC(C)(C)C | 27 | 0 | 5 | 1 | -10
